Active and inactive are the calls of the source. The rule behind the calls is not given here.
Legend:
Histamine H3 receptor [1] = target: T1, Histamine H3 receptor (Homo sapiens, UniProt Q9Y5N1); experiment: Histamine H3 receptor competition binding using [3H]Na-methylhistamine
Histamine H3 receptor [2] = target: T1, Histamine H3 receptor; experiment: Inhibition of the forskolin-stimulated cAMP production in SK-N-MC cells expressing human Histamine H3 receptor; type: functional, cell-based
Histamine H3 receptor [3] = target: T1, Histamine H3 receptor; experiment: Efficacy measured for human Histamine H3 receptor relative to histamine; type: functional
Histamine H4 receptor [4] = target: T2, Histamine H4 receptor (Homo sapiens, UniProt Q9H3N8); experiment: Inhibition of the forskolin-stimulated cAMP production in SK-N-MC cells expressing human Histamine H4 receptor; type: functional, cell-based
T2 sequence (Q9H3N8 whole entry): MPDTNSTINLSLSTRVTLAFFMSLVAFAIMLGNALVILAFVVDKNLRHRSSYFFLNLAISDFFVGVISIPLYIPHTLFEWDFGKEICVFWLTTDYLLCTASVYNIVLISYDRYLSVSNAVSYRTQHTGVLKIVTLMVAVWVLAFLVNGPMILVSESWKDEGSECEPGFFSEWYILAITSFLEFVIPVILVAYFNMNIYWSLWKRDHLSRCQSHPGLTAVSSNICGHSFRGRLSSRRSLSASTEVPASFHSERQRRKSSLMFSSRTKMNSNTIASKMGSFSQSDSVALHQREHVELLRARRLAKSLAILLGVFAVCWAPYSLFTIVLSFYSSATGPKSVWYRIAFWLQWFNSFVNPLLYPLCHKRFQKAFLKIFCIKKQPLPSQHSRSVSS

Histamine H4 receptor [5] = target: T2, Histamine H4 receptor; experiment: Histamine H4 receptor competition binding using [3H]Na-methylhistamine
Histamine H4 receptor [6] = target: T2, Histamine H4 receptor; experiment: Efficacy measured for human Histamine H4 receptor relative to histamine; type: functional
Histamine H3 receptor [7] = target: T1, Histamine H3 receptor; experiment: Compound was tested for H3 receptor competition binding using [3H]- Na-methylhistamine
Method in brief: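 Homogenates of SK-N-MC cells stably expressing human H3 receptor, in 50 mM Na2HPO4 pH 7.4, incubated 1 h at 37 °C with 1.0 nM [3H]Nα-methylhistamine with or without competitor. Filtration through GF/C filters pretreated with 0.3% polyethylenimine, three washes with ice-cold 25 mM Tris-HCl, 145 mM NaCl pH 7.4, then scintillation counting.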

Histamine H3 receptor [8] = target: T1, Histamine H3 receptor; experiment: Inhibition of the forskolin-stimulated cAMP production in SK-N-MC cells expressing human Histamine H3 receptor; Not effective; type: functional, cell-based

T1 sequence (Q9Y5N1 whole entry): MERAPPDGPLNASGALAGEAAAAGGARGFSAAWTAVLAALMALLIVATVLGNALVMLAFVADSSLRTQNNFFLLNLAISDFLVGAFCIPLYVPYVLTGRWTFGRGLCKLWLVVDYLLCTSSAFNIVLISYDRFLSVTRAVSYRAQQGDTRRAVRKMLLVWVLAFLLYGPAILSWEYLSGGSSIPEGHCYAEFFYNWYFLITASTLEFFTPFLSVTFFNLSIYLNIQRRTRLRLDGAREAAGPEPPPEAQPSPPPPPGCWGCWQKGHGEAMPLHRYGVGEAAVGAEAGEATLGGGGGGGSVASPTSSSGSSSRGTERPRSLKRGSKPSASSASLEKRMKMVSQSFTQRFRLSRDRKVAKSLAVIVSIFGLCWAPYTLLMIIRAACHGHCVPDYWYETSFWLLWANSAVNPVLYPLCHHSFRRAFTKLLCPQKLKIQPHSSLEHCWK

Row | Structure (SMILES) | Ki (Histamine H3 receptor [1]) [nM] | EC50 (Histamine H3 receptor [2]) [nM] | Efficacy (Histamine H3 receptor [3]) | EC50 (Histamine H4 receptor [4]) [µM] | Ki (Histamine H4 receptor [5]) [µM] | Efficacy (Histamine H4 receptor [6]) | Ki (Histamine H3 receptor [7]) [µM] | NE (Histamine H3 receptor [8])
1 | c1ccc(COC[C@H]2CC[C@H](c3c[nH]cn3)O2)cc1 | 245 | 91.2 | 0.97 | 0.741 | 1.05 | 0.46 |  | 
2 | NC[C@@H]1C=C[C@H](c2c[nH]cn2)O1 (single isomer, unassigned) | 11500 | 26900 | 0.93 | 40.7 | 21.9 | 0.74 |  | 
3 | C/N=C(\NC#N)NC[C@@H]1CC[C@@H](c2c[nH]cn2)O1 |  |  |  | 21.4 | 20.4 | 1.06 |  | 
4 | NC[C@H]1C=C[C@H](c2c[nH]cn2)O1 | 1020 | 269 | 1 | 24 | 11.7 | 0.76 |  | 
5 | NC[C@@H]1CC[C@@H](c2c[nH]cn2)O1 | 219 | 105 | 0.91 | 30.9 | 12.9 | 0.6 |  | 
6 | c1ccc(COC[C@@H]2CC[C@H](c3c[nH]cn3)O2)cc1 | 331 | 191 | 1.06 | 0.135 | 0.437 | 0.91 |  | 
7 | NC[C@H]1CC[C@@H](c2c[nH]cn2)O1 (single isomer, unassigned) | 1700 | 813 | 0.95 | 7.59 | 6.46 | 1.02 |  | 
8 | C/N=C(\NC#N)NC[C@H]1CC[C@H](c2c[nH]cn2)O1 |  |  | 0.79 | 0.0776 | 0.126 |  |  | 
9 | c1ccc(COC[C@@H]2CC[C@@H](c3c[nH]cn3)O2)cc1 |  | 9550 | 0.66 | 12.9 | 21.4 | 0.49 | 10.5 | 
10 | NC[C@H]1C=C[C@@H](c2c[nH]cn2)O1 (single isomer, unassigned) |  | > 100000 |  | 75.9 | 12 | 0.71 | 20 | 
11 | NC[C@H]1CC[C@H](c2c[nH]cn2)O1 [IMIFURAMINE] | 229 | 44.7 | 1.04 | 2 | 0.891 | 0.7 |  | 
12 | NC[C@@H]1C=C[C@@H](c2c[nH]cn2)O1 | 2510 | 2820 | 0.75 | 85.1 | > 100 | 0.85 |  | 
13 | NC[C@@H]1CC[C@H](c2c[nH]cn2)O1 (single isomer, unassigned) | 2040 | 776 | 1.06 | 5.5 | 2.51 | 0.88 |  | 
14 | C/N=C(\NC#N)NC[C@H]1CC[C@@H](c2c[nH]cn2)O1 (single isomer, unassigned) |  |  | < 0.1 |  |  | 1.07 |  | inactive
15 | C/N=C(\NC#N)NC[C@@H]1CC[C@H](c2c[nH]cn2)O1 (single isomer, unassigned) |  |  | 0.43 | 0.224 | 0.224 | 1.01 |  | 
16 | c1ccc(COC[C@H]2CC[C@@H](c3c[nH]cn3)O2)cc1 | 6920 | 9770 | 0.86 | 11.5 | 13.5 | 0.82 |  | 

Reference: ChEMBL document CHEMBL1145842, “A selective human H(4)-receptor agonist: (-)-2-cyano-1-methyl-3-[(2R,5R)-5- [1H-imidazol-4(5)-yl]tetrahydrofuran-2-y] methylguanidine” (J Med Chem, 2003)
